How the values were obtained:
Assay type in all cases: functional, tissue-based
[1] = target: T1, Progesterone receptor (Rattus norvegicus) (UniProt Q63449); experiment: Tissue distribution in bone 1 hr after [18F]-4 injection into estrogen-primed immature rats co-injected with uterine uptake blocker (ORG 2058); settings: Bone element
T1 sequence (whole entry): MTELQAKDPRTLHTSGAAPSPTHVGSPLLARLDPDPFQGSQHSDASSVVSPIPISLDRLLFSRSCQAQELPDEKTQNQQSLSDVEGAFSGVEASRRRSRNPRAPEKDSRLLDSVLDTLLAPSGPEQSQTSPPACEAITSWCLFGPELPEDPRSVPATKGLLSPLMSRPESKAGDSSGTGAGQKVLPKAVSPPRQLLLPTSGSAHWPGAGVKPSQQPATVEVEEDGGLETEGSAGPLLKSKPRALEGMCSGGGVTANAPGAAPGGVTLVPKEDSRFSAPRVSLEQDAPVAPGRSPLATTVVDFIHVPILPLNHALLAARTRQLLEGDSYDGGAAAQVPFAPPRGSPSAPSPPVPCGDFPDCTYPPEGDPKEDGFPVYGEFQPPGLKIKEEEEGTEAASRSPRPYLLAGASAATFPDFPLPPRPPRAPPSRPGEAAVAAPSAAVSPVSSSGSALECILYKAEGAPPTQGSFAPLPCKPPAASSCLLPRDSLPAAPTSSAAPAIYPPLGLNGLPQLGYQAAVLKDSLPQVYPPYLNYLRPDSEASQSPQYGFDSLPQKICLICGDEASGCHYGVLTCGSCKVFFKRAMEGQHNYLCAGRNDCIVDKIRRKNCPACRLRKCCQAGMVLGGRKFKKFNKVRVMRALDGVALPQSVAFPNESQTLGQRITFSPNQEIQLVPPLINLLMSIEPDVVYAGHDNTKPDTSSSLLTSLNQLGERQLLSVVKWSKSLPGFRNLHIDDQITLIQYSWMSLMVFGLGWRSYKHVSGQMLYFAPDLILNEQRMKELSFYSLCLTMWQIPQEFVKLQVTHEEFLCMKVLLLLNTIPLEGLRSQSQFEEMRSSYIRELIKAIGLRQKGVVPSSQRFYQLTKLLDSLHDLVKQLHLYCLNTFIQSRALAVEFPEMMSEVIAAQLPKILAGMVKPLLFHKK
In short: (§1)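 Blocking group: estrogen-primed immature female Sprague-Dawley rats (estradiol 5 μg s.c. ×2 days, used 24 h later). ORG 2058 18 μg was co-injected with the tracer dose iv via tail vein, 0.2 mL injection volume in 10% ethanol/saline. Killed 1 h later; tissues weighed and gamma-counted. Results as %ID/g or ratios, mean ± SD, n = 5.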

[2] = target: T1, Progesterone receptor (Rattus norvegicus); experiment: Tissue distribution in ovaries 1 hr after [18F]4 injection into estrogen-primed immature rats at normal dose; settings: Female gonad
In short: (§2)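 Female Sprague-Dawley rats, 23 days old, primed with estradiol 5 μg s.c. in 20% ethanol/sunflower oil on two days and used 24 h later. Under ether, they received 51 μCi tracer (30 Ci/mmol) iv via the tail vein in 0.1 mL 10% ethanol/saline. Killed by decapitation at 1 h; tissues weighed and gamma-counted. Results as %ID/g or tissue ratios, mean ± SD, n = 5.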

[3] = target: T1, Progesterone receptor (Rattus norvegicus); experiment: Tissue distribution in bone 1 hr after [18F]4 injection into estrogen-primed immature rats at low dose; settings: Bone element
In short: (§3)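 Estrogen-primed immature female Sprague-Dawley rats (estradiol 5 μg s.c. daily ×2, used 24 h later) were given a reduced tracer dose of 30 μCi in 0.04 mL 10% ethanol/saline, tail vein iv, under ether. Decapitated at 1 h; organs weighed and gamma-counted. Results as %ID/g or uterus/tissue ratio, mean ± SD, n = 5.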

[4] = target: T1, Progesterone receptor (Rattus norvegicus); experiment: Tissue distribution in brain 1 hr after [18F]4 injection into estrogen-primed immature rats at normal dose; in short: as §2
[5] = target: T1, Progesterone receptor (Rattus norvegicus); experiment: Tissue distribution in kidney 3 hr after [18F]4 injection into estrogen-primed immature rats
In short: (§4)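 Immature female Sprague-Dawley rats, estradiol-primed (5 μg s.c. in 20% ethanol/sunflower oil, two successive days, used 24 h later). Tracer (30 Ci/mmol) in 10% ethanol/saline was injected iv into the tail vein under ether anesthesia. Animals were decapitated 3 h postinjection; organs weighed and gamma-counted. %ID/g, mean ± SD, n = 5.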

[6] = target: T1, Progesterone receptor (Rattus norvegicus); experiment: Tissue distribution in blood 1 hr after [18F]4 injection into estrogen-primed immature rats co-injected uterine uptake blocker (ORG 2058); in short: as §1
[7] = target: T1, Progesterone receptor (Rattus norvegicus); experiment: Tissue distribution in brain 3 hr after [18F]4 injection into estrogen-primed immature rats; in short: as §4
[8] = target: T1, Progesterone receptor (Rattus norvegicus); experiment: Tissue distribution in uterus 1 hr after [18F]4 injection into estrogen-primed immature rats at normal dose; in short: as §2
[9] = target: T1, Progesterone receptor (Rattus norvegicus); experiment: Tissue distribution in lung 1 hr after [18F]4 injection into estrogen-primed immature rats at low dose; in short: as §3
[10] = target: T1, Progesterone receptor (Rattus norvegicus); experiment: Tissue distribution in lung 1 hr after [18F]4 injection into estrogen-primed immature rats at normal dose; in short: as §2
[11] = target: T1, Progesterone receptor (Rattus norvegicus); experiment: Tissue distribution in liver 1 hr after [18F]4 injection into estrogen-primed immature rats at low dose; in short: as §3
[12] = target: T1, Progesterone receptor (Rattus norvegicus); experiment: Tissue distribution in fat 3 hr after [18F]4 injection into estrogen-primed immature rats; settings: Adipose tissue; in short: as §4

Row | Injected dose/g [1] [%] | Injected dose/g [2] [%] | Injected dose/g [3] [%] | Injected dose/g [4] [%] | Injected dose/g [5] [%] | Injected dose/g [6] [%] | Injected dose/g [7] [%] | Injected dose/g [8] [%] | Injected dose/g [9] [%] | Injected dose/g [10] [%] | Injected dose/g [11] [%] | Injected dose/g [12] [%] | SMILES
1 | 1.44 | 3.93 | 1.77 | 0.56 | 1.47 | 0.43 | 0.2 | 3.08 | 1.46 | 1.3 | 3.62 | 5.06 | CC(=O)[C@@]12O[C@](C)(c3ccc(F)cc3)O[C@@H]1CC1C3CCC4=CC(=O)CC[C@]4(C)C3CC[C@@]12C (some centres undefined)
2 | 0.6 | 2.8 | 0.68 | 0.34 | 0.45 | 0.23 | 0.06 | 3.65 | 0.72 | 0.6 | 3.93 | 1.64 | C[C@@]1(c2ccc(F)cc2)O[C@@H]2CC3C4CCC5=CC(=O)CC[C@@H]5C4CC[C@]3(C)[C@]2(C(=O)CO)O1 (some centres undefined)

Source: ChEMBL document CHEMBL1126647, “Fluorine-18-labeled progestin ketals: synthesis and target tissue uptake selectivity of potential imaging agents for receptor-positive breast tumors” (J Med Chem, 1993)
